# Reference: ChEMBL document CHEMBL5058577, “EUbOPEN Chemogenomics Library 2 (Multiplex)” (2022)
# Tested on: Fibroblast
# Test: Multiplex assay against human fibroblast
# Format: toxicity, cell-based
# Outline: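 With compound added, live cells were imaged on a CQ1 microscope at 37°C and 5% CO2; staining with Hoechst33342, BioTracker Green Microtubule Cytoskeleton Dye, MitoTracker Red and Annexin V Alexa Fluor 680 had been done at seeding. The CellPathfinder machine-learning gating scheme split cells into Hoechst high-intensity objects or normal cells, normal cells into healthy, pyknosed or fragmented nuclei, and pyknosed cells into mitotic or apoptotic. The tubulin, mitochondrial-mass and membrane-permeability phenotypes are per cents of healthy-nucleus cells.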
# [1] = 12 h, 1 µM, compound concentration 1 uM, replicate 1
# [2] = 12 h, 1 µM, compound concentration 1 uM, replicate 2
# [3] = 12 h, 10 µM, compound concentration 10 uM, replicate 1
# [4] = 12 h, 10 µM, compound concentration 10 uM, replicate 2
# [5] = 24 h, 1 µM, compound concentration 1 uM, replicate 1
# [6] = 24 h, 1 µM, compound concentration 1 uM, replicate 2
# [7] = 24 h, 10 µM, compound concentration 10 uM, replicate 1
# [8] = 24 h, 10 µM, compound concentration 10 uM, replicate 2
# [9] = 48 h, 1 µM, compound concentration 1 uM, replicate 1
# [10] = 48 h, 1 µM, compound concentration 1 uM, replicate 2
# [11] = 48 h, 10 µM, compound concentration 10 uM, replicate 1
# [12] = 48 h, 10 µM, compound concentration 10 uM, replicate 2
compound,measurement,setting,value
Cc1ccc(F)cc1C(=O)Nc1ccc(C(=O)N2Cc3cccn3Cc3ccccc32)c(Cl)c1 [LIXIVAPTAN],Population Apoptotic (%),[1],40%
same,Population Fragmented Nuclei (%),[1],11%
same,Population Healthy Nuclei (%),[1],73%
same,Population Hoechst High Intensity Objects (%),[1],5%
same,Population Membrane Permeable-Phenotype (%),[1],0%
same,Population Mitochondria Different-Phenotype (%),[1],3%
same,Population Mitotic Cells (%),[1],59%
same,Population Normal (%),[1],94%
same,Population Pyknosed Nuclei (%),[1],15%
same,Population Tubulin-Different-Phenotype (%),[1],28%
same,Total Cell Count,[1],186
same,Population Apoptotic (%),[2],50%
same,Population Fragmented Nuclei (%),[2],30%
same,Population Healthy Nuclei (%),[2],47%
same,Population Hoechst High Intensity Objects (%),[2],3%
same,Population Membrane Permeable-Phenotype (%),[2],1%
same,Population Mitochondria Different-Phenotype (%),[2],9%
same,Population Mitotic Cells (%),[2],50%
same,Population Normal (%),[2],96%
same,Population Pyknosed Nuclei (%),[2],21%
same,Population Tubulin-Different-Phenotype (%),[2],38%
same,Total Cell Count,[2],117
same,Population Apoptotic (%),[3],34%
same,Population Fragmented Nuclei (%),[3],18%
same,Population Healthy Nuclei (%),[3],58%
same,Population Hoechst High Intensity Objects (%),[3],0%
same,Population Membrane Permeable-Phenotype (%),[3],2%
same,Population Mitochondria Different-Phenotype (%),[3],5%
same,Population Mitotic Cells (%),[3],65%
same,Population Normal (%),[3],99%
same,Population Pyknosed Nuclei (%),[3],23%
same,Population Tubulin-Different-Phenotype (%),[3],62%
same,Total Cell Count,[3],137
same,Population Apoptotic (%),[4],31%
same,Population Fragmented Nuclei (%),[4],27%
same,Population Healthy Nuclei (%),[4],46%
same,Population Hoechst High Intensity Objects (%),[4],5%
same,Population Membrane Permeable-Phenotype (%),[4],6%
same,Population Mitochondria Different-Phenotype (%),[4],10%
same,Population Mitotic Cells (%),[4],68%
same,Population Normal (%),[4],94%
same,Population Pyknosed Nuclei (%),[4],25%
same,Population Tubulin-Different-Phenotype (%),[4],72%
same,Total Cell Count,[4],179
same,Population Apoptotic (%),[5],50%
same,Population Fragmented Nuclei (%),[5],12%
same,Population Healthy Nuclei (%),[5],73%
same,Population Hoechst High Intensity Objects (%),[5],1%
same,Population Membrane Permeable-Phenotype (%),[5],1%
same,Population Mitochondria Different-Phenotype (%),[5],0%
same,Population Mitotic Cells (%),[5],50%
same,Population Normal (%),[5],98%
same,Population Pyknosed Nuclei (%),[5],14%
same,Population Tubulin-Different-Phenotype (%),[5],33%
same,Total Cell Count,[5],172
same,Population Apoptotic (%),[6],32%
same,Population Fragmented Nuclei (%),[6],33%
same,Population Healthy Nuclei (%),[6],43%
same,Population Hoechst High Intensity Objects (%),[6],3%
same,Population Membrane Permeable-Phenotype (%),[6],5%
same,Population Mitochondria Different-Phenotype (%),[6],5%
same,Population Mitotic Cells (%),[6],67%
same,Population Normal (%),[6],96%
same,Population Pyknosed Nuclei (%),[6],23%
same,Population Tubulin-Different-Phenotype (%),[6],52%
same,Total Cell Count,[6],126
same,Population Apoptotic (%),[7],25%
same,Population Fragmented Nuclei (%),[7],19%
same,Population Healthy Nuclei (%),[7],63%
same,Population Hoechst High Intensity Objects (%),[7],0%
same,Population Membrane Permeable-Phenotype (%),[7],2%
same,Population Mitochondria Different-Phenotype (%),[7],8%
same,Population Mitotic Cells (%),[7],75%
same,Population Normal (%),[7],99%
same,Population Pyknosed Nuclei (%),[7],17%
same,Population Tubulin-Different-Phenotype (%),[7],63%
same,Total Cell Count,[7],142
same,Population Apoptotic (%),[8],51%
same,Population Fragmented Nuclei (%),[8],26%
same,Population Healthy Nuclei (%),[8],51%
same,Population Hoechst High Intensity Objects (%),[8],5%
same,Population Membrane Permeable-Phenotype (%),[8],11%
same,Population Mitochondria Different-Phenotype (%),[8],12%
same,Population Mitotic Cells (%),[8],48%
same,Population Normal (%),[8],94%
same,Population Pyknosed Nuclei (%),[8],22%
same,Population Tubulin-Different-Phenotype (%),[8],82%
same,Total Cell Count,[8],174
same,Population Apoptotic (%),[9],63%
same,Population Fragmented Nuclei (%),[9],18%
same,Population Healthy Nuclei (%),[9],68%
same,Population Hoechst High Intensity Objects (%),[9],8%
same,Population Membrane Permeable-Phenotype (%),[9],0%
same,Population Mitochondria Different-Phenotype (%),[9],3%
same,Population Mitotic Cells (%),[9],36%
same,Population Normal (%),[9],91%
same,Population Pyknosed Nuclei (%),[9],13%
same,Population Tubulin-Different-Phenotype (%),[9],28%
same,Total Cell Count,[9],181
same,Population Apoptotic (%),[10],50%
same,Population Fragmented Nuclei (%),[10],37%
same,Population Healthy Nuclei (%),[10],40%
same,Population Hoechst High Intensity Objects (%),[10],0%
same,Population Membrane Permeable-Phenotype (%),[10],4%
same,Population Mitochondria Different-Phenotype (%),[10],11%
same,Population Mitotic Cells (%),[10],50%
same,Population Normal (%),[10],99%
same,Population Pyknosed Nuclei (%),[10],21%
same,Population Tubulin-Different-Phenotype (%),[10],53%
same,Total Cell Count,[10],111
same,Population Apoptotic (%),[11],70%
same,Population Fragmented Nuclei (%),[11],25%
same,Population Healthy Nuclei (%),[11],62%
same,Population Hoechst High Intensity Objects (%),[11],2%
same,Population Membrane Permeable-Phenotype (%),[11],0%
same,Population Mitochondria Different-Phenotype (%),[11],13%
same,Population Mitotic Cells (%),[11],29%
same,Population Normal (%),[11],97%
same,Population Pyknosed Nuclei (%),[11],11%
same,Population Tubulin-Different-Phenotype (%),[11],69%
same,Total Cell Count,[11],149
same,Population Apoptotic (%),[12],73%
same,Population Fragmented Nuclei (%),[12],36%
same,Population Healthy Nuclei (%),[12],51%
same,Population Hoechst High Intensity Objects (%),[12],5%
same,Population Membrane Permeable-Phenotype (%),[12],6%
same,Population Mitotic Cells (%),[12],26%
same,Population Normal (%),[12],94%
same,Population Tubulin-Different-Phenotype (%),[12],78%
same,Total Cell Count,[12],170
